Results collected from several papers.
Protocols differ between the studies behind these lines.
Cell line: HeLa
Observed: cell growth or viability

Compound | method | time | IC50
CC(C)CCn1c[n+](CC(=O)c2cc(OC(C)C)c3ccccc3c2OC(C)C)c2ccccc21 | MTT | 24 h | 12.9 µM
COc1ccc(CNC(=O)Cn2cc(COc3ncnc4[nH]cnc34)nn2)cc1 | MTT | – | 29.6 µM
CC(C)CCOc1cc(C[n+]2c(CO)n(CCC(C)C)c3ccccc32)c(OCCC(C)C)c2ccccc12 | MTT | 24 h | 11.8 µM
COc1cc([C@@H]2c3cc4c(cc3[C@@H](O[C@@H]3O[C@@H]5CO[C@@H](C)O[C@H]5[C@H](O)[C@H]3O)[C@H]3COC(=O)[C@H]23)OCO4)cc(OC)c1O | MTT | 48 h | 3.9 µM
COc1cccc2c1C(=O)c1c(O)c3c(c(O)c1C2=O)C[C@@](O)(C(=O)CO)C[C@@H]3O[C@H]1C[C@H](N)[C@H](O)[C@H](C)O1 | – | – | 0.03 µM
[Cl-].[Li+] | MTT | – | > 10000 µM
O=C(Cn1cc(COc2ncnc3[nH]cnc23)nn1)Nc1ccc(O)cc1 | MTT | – | 17.6 µM
Cc1sc2c(c1C)C(c1ccc(Cl)cc1)=N[C@@H](CC(=O)NCCCCNC(=O)COc1cccc3c1C(=O)N(C1CCC(=O)NC1=O)C3=O)c1nnc(C)n1-2 (stereo partly shown) | CCK-8 | 72 h | > 10 µM
Fc1ccccc1Nc1nc(-c2ccncc2)nc2c1CNCC2 | MTT | – | > 100 µM
CC(C)CCOc1cc(C[n+]2cn(CCC(C)C)c3cc(Br)c(Br)cc32)c(OCCC(C)C)c2ccccc12 | MTT | 24 h | 7.2 µM
CN(C)C(=S)[N-]N=C(c1ccccn1)c1ccccn1.[O]=[V+]=[O] | MTT | 48 h | 42.9 µM
CC(C)CCOc1cc(C[n+]2c(-c3ccc(F)cc3)n(CCC(C)C)c3ccccc32)c(OCCC(C)C)c2ccccc12 | MTT | 24 h | 9.4 µM
CCC(=CCc1c(O)cc2c(c1O)C(=O)C[C@H](c1ccccc1O)O2)CC | MTT | – | 37.4 µM
CC(C)CCOc1cc(C[n+]2c(C(C)C)n(CCC(C)C)c3ccccc32)c(OCCC(C)C)c2ccccc12 | MTT | 24 h | 6.8 µM
O=Cc1cccc(NC(=O)Cn2cc(COc3ncnc4[nH]cnc34)nn2)c1 | MTT | – | 22.1 µM
Fc1ccc(NC(=S)N/N=C/c2cccc3cc4ccccc4nc23)cc1 | MTT | 48 h | 18.4 µM
Cc1ccc(NC(=O)Cn2cc(COc3ncnc4[nH]cnc34)nn2)c(C)c1 | MTT | – | 21.4 µM
CC(C)CCOc1cc(C[n+]2c(-c3ccccc3)n(CCC(C)C)c3ccccc32)c(OCCC(C)C)c2ccccc12 | MTT | 24 h | 7.3 µM
COc1cccc2c1C(=O)c1c(O)c3c(c(O)c1C2=O)C[C@@](O)(C(=O)CO)C[C@@H]3O[C@H]1C[C@H](N)[C@H](O)[C@H](C)O1 | MTT | 48 h | 0.2 µM
CN1CCc2c(c3ccccc3n2Cc2ccc(C(=O)NO)cc2)C1 | CCK-8 | 48 h | 17.6 µM
Cc1n(CCC(C)C)c2ccccc2[n+]1Cc1cc(OCCC(C)C)c2ccccc2c1OCCC(C)C | MTT | 24 h | 7.6 µM
CCC(=CCc1c(O)cc2c(c1O)C(=O)CC(c1ccc(O)cc1)O2)CC (stereo in doubt) | MTT | 48 h | 19.1 µM
COc1cccc(NC(=S)N/N=C/c2cccc3cc4ccccc4nc23)c1 | MTT | 48 h | 46.8 µM
CNc1cccc(Nc2nc(-c3ccncc3)nc3c2CNCC3)c1 | MTT | – | > 100 µM
S=C(N/N=C/c1cccc2cc3ccccc3nc12)Nc1ccccc1 | MTT | 48 h | 28.3 µM
CSc1ccccc1-c1cc(C(N)=O)c2[nH]c3c(c2c1)CC(N)CC3 (stereo not shown) | – | – | 1.46 µM
COC(C)c1n(CCC(C)C)c2ccccc2[n+]1Cc1cc(OCCC(C)C)c2ccccc2c1OCCC(C)C (stereo not shown) | MTT | 24 h | 5.7 µM
CN1C(=O)C(=O)c2cc3c(c4c2c1cc1ccccc14)OCO3 | MTT | 75 h | 56.9 µM
